Assay outcomes as filed in PubChem BioAssay.
NALP1 inh = blocks the NALP1 inflammasome reconstituted in yeast; S. cerevisiae NALP1/ASC/caspase-1 growth, X-gal OD620, 72 h; inhibition, % at 10 µM; 0.61% of 280,000 active; AID 2071; in the data active = inhibition mostly above about 24%, no sharp cut-off; inactive = mostly below about 32%
Calb FLC = C. albicans growth modulation with fluconazole. AID 1979. growth inhibition, % (concentration not given with the values). 0.57% of 300,000 active. C. albicans CaCi-2 + fluconazole, Alamar Blue growth, 48 h;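 active = growth inhibition above about 58% in most replicates, limit read from the data, passing the limit was not always enough; inconclusive = exactly half the replicates above a set limit; inactive = most replicates below a set limit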;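 note: all wells also contain fluconazole at 8 µg/ml as a sub-toxic cotreatment; 0% = median of DMSO wells and 100% = median of geldanamycin control wells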
PolyA inh = yeast polyadenylation inhibition | S. cerevisiae SKY197-pL101 polyadenylation reporter, beta-gal luminescence; efflux-impaired pdr1/pdr3 knockout yeast; score 100 = 6 SD above DMSO | 0.02% of 300,000 active | activity score, % at 12 µM;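 active = lowest replicate activity score at least 50, where 100 means six control SD above control mean; inconclusive = lowest score under 50 but half or more replicates reach 50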;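 note: yeast exposed to compound for 9 h at 30 °C; higher score means more reporter readthrough which indicates perturbed polyadenylation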
NALP3 yeast inh = NALP3 inhibition in yeast. Yeast reconstituted NLRP3/ASC/caspase-1, beta-gal luminescence, 24 h. inhibition, % at 10 µM. 0.39% of 330,000 active;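 active = inhibition of 50% or more; inactive = inhibition below 50%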;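 note: plate controls were induced DMSO wells for no effect and uninduced yeast grown without galactose for full effect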
T cruzi repl = blocks replication of Trypanosoma cruzi; T. cruzi beta-gal in NIH3T3, luminescence, 90 h; inhibition, % (test concentration not listed); 1.4% of 300,000 active;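 active = mean inhibition across valid replicates above about 55%, limit read from the data; inconclusive = mean below that limit but half or more replicates reach it; inactive = mean below it, under half of replicates reach it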;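 note: signal also drops with host cell toxicity which is not excluded here; 0% = plate median of DMSO wells and 100% = zero luminescence signal; higher percent means less beta-gal luminescence so fewer parasites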
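Assay system: NIH/3T3 host cells with β-galactosidase reporter T. cruzi; input: 5,000 host fibroblasts per well; compound: single 50 nL compound addition per well in DMSO; timing: ≥90 h infection period, 3 h prior cell attachment; measured by: GalScreen β-gal luminescence, detergent lysis, 60 min; evaluation: percent inhibition of parasite-derived β-gal signal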
L major viab = Leishmania major promastigote growth inhibition | inhibition, % at 10 µM | 9% of 200,000 active | Leishmania major promastigotes, resazurin fluorescence viability; in the data active = inhibition above about 50%;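 note: promastigotes grown with compound for 44 hours at 28 °C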
An asterisk follows results filed as active; ? = inconclusive; · = not tested or not shown. The full list was thinned out, with hits kept by preference.

SMILES | NALP1 inh | Calb FLC | PolyA inh | NALP3 yeast inh | T cruzi repl | L major viab
CCn1c2ccccc2c2cc(C3C(C#N)=C(N)Oc4n[nH]c(COC)c43)ccc21 (stereo not given) | 11 | 8 | -10 | -3 | -14 | 89*
CCCNCc1cc(OC)c(OCC(=O)NCCc2ccccc2)cc1Br | 24 | -19 | 10 | -10 | 10 | 55*
Cc1ccc(C)c(NS(=O)(=O)c2c(C)ccc3nsnc23)c1 | 24 | 10 | -17 | 18 | 1 | 24
COc1ccc(Cl)cc1C(=O)NNC(=O)c1cc2ccccc2o1 | · | · | · | 5 | · | ·
COc1ccc(NC(=O)c2cc(-c3ccccn3)nc3c(C)cc(C)cc23)c(C)c1 | 6 | -5 | 0 | 13 | 3 | ·
O=C(C1CCCCC1)N(CCN1CCCC1)c1nc2ccccc2s1 | 12 | -3 | 5 | 24 | 57* | 2
O=C1Nc2cc(Cl)c(Cl)cc2N(O)N1c1ccc(Cl)c(Cl)c1 | 10 | -14 | -11 | 18 | 0 | -7
Cc1nc(NC(=O)c2ccccc2)sc1-c1csc(NCCc2ccccc2)n1 | -2 | 6 | -2 | 20 | 69* | 100*
COc1ccc(CCN(C(=O)c2cccc(F)c2)C2CC(=O)N(c3ccccc3)C2=O)cc1 (stereo not given) | 28 | 0 | -10 | -6 | -2 | -2
Cc1cc(C)c2oc(-c3cccc(NC(=O)c4ccc(F)cc4)c3)nc2c1 | -33 | 14 | 3 | 0 | -10 | 65*
COCCn1c(-c2ccc(OC)cc2)cnc1N | -18 | 25 | -9 | 0 | -6 | 1
CCN1C(=O)/C(=C/c2nc3ccccc3c(=O)n2-c2ccccc2)c2ccccc21 | 27 | 6 | -7 | -5 | 45 | 71*
Cc1ccc(C(=O)c2oc3nc(C)cc(C)c3c2N)cc1 | 1 | 121* | -16 | 31 | -2 | 64*
CN(C)CCCOc1ccc(Cl)cc1Br | 7 | -11 | 18 | 6 | 68* | 62*
O=C(OCCN1CCN(C2=NS(=O)(=O)c3ccccc32)CC1)c1ccccc1F | 13 | 4 | 1 | 14 | 0 | ·
O=C(O)c1ccc(Cn2c(SCc3cc(=O)n4cc(Br)ccc4n3)nc3ccsc3c2=O)cc1 | -2 | 112* | -17 | 4 | 8 | -6
Cc1cccn2c(=O)c3cc(C(=O)NC4CCCC4)c(=N)n(CCCN4CCOCC4)c3nc12 | 15 | 1 | 6 | 3 | 23 | ·
Cc1ccc(C)c2[nH]c(=O)c(CCNC(=O)C(C)(C)C)cc12 | 19 | 5 | 4 | 7 | -14 | -5
Cc1nn(Cc2ccc(Cl)cc2Cl)c(C)c1NC(=O)c1ccc(COc2cc(Cl)ccc2Cl)o1 | -11 | 8 | 13 | 15 | 59* | 15
CC(C)(C)c1ccccc1OCCCCN1CCCC1 | 19 | -8 | 3 | -8 | ? | 99*
CNC(=O)c1cc(C(=O)c2ccc(Cl)cc2)c[nH]1 | 7 | 12 | 0 | 8 | 9 | ·
CSc1nc(O)cc(=O)n1-c1ccc(F)cc1 | 10 | -4 | -9 | 1 | -6 | -8
CC(C)(C)c1ccccc1OCC(=O)Nc1ccccc1C(=O)NCc1cccnc1 | -5 | 0 | -5 | 21 | 62* | ·
COc1cccc(-c2nnc3n2N=C(C(C)(C)C)CS3)c1 | 37 | -30 | -6 | 15 | -17 | 5
CC(C)NS(=O)(=O)c1ccc(NC(=S)NC(=O)c2ccc(-c3ccccc3)cc2)cc1 | 16 | 26 | -10 | 31 | 31 | 93*
SMILES | NALP1 inh | Calb FLC | PolyA inh | NALP3 yeast inh | T cruzi repl | L major viab
CCOc1ccccc1CN1CCN(Cc2ccc(C)o2)CC1CCO (stereo not given) | -12 | -27 | 15 | 7 | 4 | -2
O=C(CSc1nc2ccccc2c(=O)[nH]1)Nc1ccc(N2CCOCC2)c(Cl)c1 | 16 | -3 | -6 | 9 | -9 | ·
Cc1nnc(SCCn2c(N3CCC(Cc4ccccc4)CC3)nc3c2c(=O)[nH]c(=O)n3C)s1 | · | 4 | -2 | 5 | 26 | ·
COc1ccc(CCn2c(-c3ccco3)nc3nc4ccccc4nc32)cc1 | 0 | 7 | -11 | 9 | 27 | 18
O=C(CSc1ccccc1)Nc1nccs1 | 13 | -22 | -2 | 10 | -9 | -7
Cc1nn(Cc2cccc(C(=O)Nc3ccn(Cc4c(F)c(F)cc(F)c4F)n3)c2)c(C)c1[N+](=O)[O-] | -40 | -10 | 10 | 17 | 68* | 14
CCCCNC(=O)Cn1c(=O)c2c(ncn2CC)n(Cc2ccccc2)c1=O | -10 | 7 | 27 | -6 | -1 | ·
COc1ccc(CNCCNC(=O)c2ccco2)c(OC)c1OC | 7 | 91* | -14 | -4 | -8 | -5
COc1ccc(Sc2nnc(-c3ccccc3)cc2C#N)cc1 | 44 | 1 | 1 | 23 | 1 | -6
C/C(=N\NC(N)=S)C1=CCC2C3CC[C@H]4CC(O)CC[C@]4(C)C3CC[C@]12C (stereo not given in full) | -3 | -7 | -78 | 37 | 60* | ·
COc1ccc(N2C(=NC(=O)CCC3CCCC3)SC3CS(=O)(=O)CC32)cc1 (stereo not given) | 6 | 3 | -16 | 9 | 10 | ·
CN(c1ccccc1)S(=O)(=O)c1ccc(NC(=S)NC(=O)c2ccccc2)cc1 | 28 | 8 | 0 | 1 | 8 | 100*
Cn1c(=O)n(C)c2cc(/C=N/NC(N)=S)ccc21 | 10 | -9 | 10 | 9 | -8 | 0
CCC(=O)Nc1c(C#N)c2nc3ccccc3nc2n1C1CCCCC1 | 4 | -1 | -10 | 1 | 11 | 4
CN1CCOc2cc(S(=O)(=O)Nc3ccc(F)cc3)ccc21 | 26* | 0 | 11 | -3 | -4 | 0
O=C(N/N=C/c1cc(Br)cc(Br)c1O)c1cccc(N2CCCC2=O)c1 | -8 | ? | -3 | 42 | 61* | 3
CCCCNCCOCCOc1ccccc1-c1ccccc1 | 49 | -25 | -8 | 26 | 7 | 92*
CCn1c(=O)n(CC)c2cc(S(=O)(=O)Nc3c(C)cccc3C)ccc21 | -13 | 0 | 15 | 2 | 22 | 98*
Cc1ccc(C)c(OCC(=O)Nc2ccc3c(c2)OCO3)c1C | 17 | 1 | 9 | 13 | 0 | 23
COc1ccc(/C=N/NC(=O)CCSc2nc3ccccc3s2)cc1OC | 32 | -8 | -2 | 4 | -1 | 13
CCCCOC(=O)/C=C/c1ccc(OC(=O)OC)c(OC(=O)OC)c1 | 17 | -29 | 13 | 22 | -3 | -6
CCCCOc1ccc(C(=O)Nc2ccc(N3CCN(C)CC3)cc2)cc1 | -7 | -24 | -13 | 21 | 29 | 63*
